Laboratory results taken from ChEMBL document CHEMBL1130261, “Identification of novel farnesyl protein transferase inhibitors using three-dimensional database searching methods” (J Med Chem, 1997).

These molecules were tested against T1, Protein farnesyltransferase (Homo sapiens, UniProt P49354+P49356) (assay: Inhibitory activity against farnesyltransferase (FPT) (20 ug/mL)).
Format: protein-complex assay
Summary of the method: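 Primary scintillation proximity assay (SPA) following the kit protocol, with a biotinylated substrate peptide bearing the K-Ras carboxy-terminal sequence.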

inhibition	Compound
88%	C=CCO[C@@H]1c2ccc(Cl)cc2S[C@@H]1Cn1ccnc1
95%	Clc1ccc(COC2c3c(Cl)cccc3SC2Cn2ccnc2)cc1 (stereo not given)
92%	Clc1ccc2c(c1)C(OCc1ccsc1Cl)C(Cn1ccnc1)S2 (stereo not given)
68%	Clc1ccc2c(c1)S[C@H](Cn1ccnc1)[C@@H]2OCc1c(Cl)sc2ccccc12
76%	Clc1sccc1CO[C@@H]1c2ccc3ccccc3c2S[C@@H]1Cn1ccnc1
89%	Clc1ccc2c(c1)S[C@H](Cn1ccnc1)[C@@H]2OCc1cc(Cl)sc1Cl
86%	CC(=O)N1CCN(c2nc(CO[C@@H]3c4cc(C(C)(C)C)ccc4S[C@@H]3Cn3ccnc3)ns2)CC1
95%	Clc1ccc2c(c1)S[C@H](Cn1ccnc1)[C@@H]2OCc1ccc(Cl)c(Cl)c1
23%	O[C@@H]1c2cc(F)ccc2S[C@@H]1Cn1ccnc1
85%	Clc1ccc2c(c1)C(OCc1c(Cl)cccc1Cl)C(Cn1ccnc1)S2 (stereo not given)
61%	Clc1sccc1CO[C@@H]1c2cc3c(cc2S[C@@H]1Cn1ccnc1)CCCC3
60%	Clc1ccc(COC2c3c(Cl)cc(Cl)cc3SC2Cn2ccnc2)c(Cl)c1 (stereo not given)
80%	Clc1ccc2c(c1)S[C@H](Cn1ccnc1)[C@@H]2OCc1c(Cl)ccc2c1OCO2
86%	Clc1cc(Cl)c2c(c1)[C@@H](OCc1ccsc1Cl)[C@@H](Cn1ccnc1)S2
90%	Clc1ccc2c(c1)S[C@H](Cn1ccnc1)[C@@H]2OCc1cscn1
92%	Fc1cccc(Cl)c1CO[C@@H]1c2ccc(Cl)cc2S[C@@H]1Cn1ccnc1
91%	Fc1ccc2c(c1)[C@@H](OCc1ccc(Cl)cc1Cl)[C@@H](Cn1ccnc1)S2
92%	Clc1cccc2c1S[C@H](Cn1ccnc1)[C@@H]2OCc1ccsc1Cl

inhibition	Compound
99%	Clc1ccc(COC2c3cc(Cl)ccc3SC2Cn2ccnc2)c(Cl)c1 (stereo not given)
88%	Clc1sccc1CO[C@@H]1c2cc(Br)ccc2S[C@@H]1Cn1ccnc1
96%	Clc1ccc2c(c1)S[C@H](Cn1ccnc1)[C@@H]2OCc1ccsc1Cl
90%	Fc1ccc2c(c1)[C@@H](OCc1c(Cl)cccc1Cl)[C@@H](Cn1ccnc1)S2
75%	Clc1ccc(COC2c3ccc(Cl)cc3SC2Cn2ccnc2)c(Cl)c1 (stereo not given)
44%	O[C@@H]1c2cccc(Cl)c2S[C@@H]1Cn1ccnc1
79%	[O-][S+]1c2cc(Cl)ccc2[C@@H](OCc2ccsc2Cl)[C@H]1Cn1ccnc1 (stereo not given in full)
14%	Cc1cccc2c1[C@@H](O)[C@@H](Cn1ccnc1)S2
90%	Clc1sccc1CO[C@@H]1c2c(ccc3c2CCCC3)S[C@@H]1Cn1ccnc1
89%	Clc1cccc2c1[C@@H](OCc1ccsc1Cl)[C@@H](Cn1ccnc1)S2
93%	Clc1cc2c(cc1Cl)C(OCc1ccsc1Cl)C(Cn1ccnc1)S2 (stereo not given)
96%	Fc1ccc2c(c1)[C@@H](OCc1ccc(Cl)c(Cl)c1)[C@@H](Cn1ccnc1)S2
95%	Clc1ccc2c(c1)S[C@H](Cn1ccnc1)[C@@H]2OCc1ccsc1
95%	Fc1ccc2c(c1)[C@@H](OCc1ccsc1Cl)[C@@H](Cn1ccnc1)S2
91%	Fc1ccc2c(c1)S[C@H](Cn1ccnc1)[C@@H]2OCc1ccsc1
90%	Cc1onc(-c2ccccc2)c1CO[C@@H]1c2ccc(Cl)cc2S[C@@H]1Cn1ccnc1
69%	Clc1ccc2c(c1)S[C@H](Cn1ccnc1)[C@@H]2OCc1cnc2cc3c(cc2c1Cl)OCO3

These molecules were tested against Geranylgeranyl transferase type I (Homo sapiens, UniProt P49354+P53609) (assay: Inhibitory activity against Geranylgeranyl transferase type I).
Format: protein-complex assay

IC50	Compound
38 µM	Clc1ccc2c(c1)S[C@H](Cn1ccnc1)[C@@H]2OCc1c(Cl)sc2ccccc12
15 µM	Clc1sccc1CO[C@@H]1c2ccc3ccccc3c2S[C@@H]1Cn1ccnc1
> 39 µM	CC(=O)N1CCN(c2nc(CO[C@@H]3c4cc(C(C)(C)C)ccc4S[C@@H]3Cn3ccnc3)ns2)CC1
12.9 µM	Clc1ccc2c(c1)S[C@H](Cn1ccnc1)[C@@H]2OCc1ccc(Cl)c(Cl)c1
16.2 µM	Clc1cc(Cl)c2c(c1)[C@@H](OCc1ccsc1Cl)[C@@H](Cn1ccnc1)S2
18.3 µM	Fc1ccc2c(c1)[C@@H](OCc1ccc(Cl)cc1Cl)[C@@H](Cn1ccnc1)S2
0.7 µM	Clc1ccc(COC2c3cc(Cl)ccc3SC2Cn2ccnc2)c(Cl)c1 (stereo not given)
14.2 µM	Clc1sccc1CO[C@@H]1c2cc(Br)ccc2S[C@@H]1Cn1ccnc1
16.8 µM	Clc1sccc1CO[C@@H]1c2c(ccc3c2CCCC3)S[C@@H]1Cn1ccnc1
36.5 µM	Clc1cccc2c1[C@@H](OCc1ccsc1Cl)[C@@H](Cn1ccnc1)S2
2.9 µM	Clc1cc2c(cc1Cl)C(OCc1ccsc1Cl)C(Cn1ccnc1)S2 (stereo not given)
9.8 µM	Fc1ccc2c(c1)[C@@H](OCc1ccc(Cl)c(Cl)c1)[C@@H](Cn1ccnc1)S2
34.1 µM	Fc1ccc2c(c1)[C@@H](OCc1ccsc1Cl)[C@@H](Cn1ccnc1)S2
1.4 µM	Clc1ccc2c(c1)S[C@H](Cn1ccnc1)[C@@H]2OCc1cnc2cc3c(cc2c1Cl)OCO3

The molecules below were run against T1, Protein farnesyltransferase (assay: Inhibition of Farnesyltransferase).
Format: protein-complex assay

IC50	Compound
16 µM	Clc1ccc(COC2c3c(Cl)cccc3SC2Cn2ccnc2)cc1 (stereo not given)

What follows are molecules tested against Protein farnesyl/geranylgeranyl transferase (Homo sapiens) (UniProt P49354+P49356+P53609) (assay: Selectivity was expressed as the ratio of the Geranylgeranyl transferase type I to FPT inhibitory activities (IC50)).
Format: protein-complex assay

Selectivity ratio	Compound
19	Clc1ccc2c(c1)S[C@H](Cn1ccnc1)[C@@H]2OCc1c(Cl)sc2ccccc12
10	Clc1sccc1CO[C@@H]1c2ccc3ccccc3c2S[C@@H]1Cn1ccnc1
10.8	Clc1ccc2c(c1)S[C@H](Cn1ccnc1)[C@@H]2OCc1ccc(Cl)c(Cl)c1
10.1	Clc1cc(Cl)c2c(c1)[C@@H](OCc1ccsc1Cl)[C@@H](Cn1ccnc1)S2
26.1	Fc1ccc2c(c1)[C@@H](OCc1ccc(Cl)cc1Cl)[C@@H](Cn1ccnc1)S2
3.5	Clc1ccc(COC2c3cc(Cl)ccc3SC2Cn2ccnc2)c(Cl)c1 (stereo not given)
12.9	Clc1sccc1CO[C@@H]1c2cc(Br)ccc2S[C@@H]1Cn1ccnc1
84	Clc1sccc1CO[C@@H]1c2c(ccc3c2CCCC3)S[C@@H]1Cn1ccnc1
28.1	Clc1cccc2c1[C@@H](OCc1ccsc1Cl)[C@@H](Cn1ccnc1)S2
2.1	Clc1cc2c(cc1Cl)C(OCc1ccsc1Cl)C(Cn1ccnc1)S2 (stereo not given)
14	Fc1ccc2c(c1)[C@@H](OCc1ccc(Cl)c(Cl)c1)[C@@H](Cn1ccnc1)S2
18.9	Fc1ccc2c(c1)[C@@H](OCc1ccsc1Cl)[C@@H](Cn1ccnc1)S2
0.6	Clc1ccc2c(c1)S[C@H](Cn1ccnc1)[C@@H]2OCc1cnc2cc3c(cc2c1Cl)OCO3

These molecules were tested against T1, Protein farnesyltransferase (assay: Inhibition of Farnesyltransferase (FPT) in FPT Ras/TCA assay).
Format: protein-complex assay
Summary of the method: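 Secondary FPT assay measuring transfer of [³H]farnesyl from [³H]farnesyl pyrophosphate to His₆-H-Ras-CVLS. Labelled protein was collected by TCA precipitation. IC50 values were obtained from this Ras/TCA format.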

IC50	Compound
3.1 µM	Clc1ccc2c(c1)S[C@H](Cn1ccnc1)[C@@H]2OCc1cnc2cc3c(cc2c1Cl)OCO3

Each molecule was assayed against T1, Protein farnesyltransferase (assay: Inhibitory activity against recombinant human farnesyltransferase).
Format: protein-complex assay

IC50	Compound
8.5 µM	C=CCO[C@@H]1c2ccc(Cl)cc2S[C@@H]1Cn1ccnc1
1.3 µM	Clc1ccc(COC2c3c(Cl)cccc3SC2Cn2ccnc2)cc1 (stereo not given)
2.5 µM	Clc1ccc2c(c1)C(OCc1ccsc1Cl)C(Cn1ccnc1)S2 (stereo not given)
2 µM	Clc1ccc2c(c1)S[C@H](Cn1ccnc1)[C@@H]2OCc1c(Cl)sc2ccccc12
1.5 µM	Clc1sccc1CO[C@@H]1c2ccc3ccccc3c2S[C@@H]1Cn1ccnc1
1.2 µM	Clc1ccc2c(c1)S[C@H](Cn1ccnc1)[C@@H]2OCc1ccc(Cl)c(Cl)c1
5.3 µM	Clc1ccc2c(c1)C(OCc1c(Cl)cccc1Cl)C(Cn1ccnc1)S2 (stereo not given)
10.8 µM	Clc1sccc1CO[C@@H]1c2cc3c(cc2S[C@@H]1Cn1ccnc1)CCCC3
12.3 µM	Clc1ccc(COC2c3c(Cl)cc(Cl)cc3SC2Cn2ccnc2)c(Cl)c1 (stereo not given)
3.2 µM	Clc1ccc2c(c1)S[C@H](Cn1ccnc1)[C@@H]2OCc1c(Cl)ccc2c1OCO2
1.6 µM	Clc1cc(Cl)c2c(c1)[C@@H](OCc1ccsc1Cl)[C@@H](Cn1ccnc1)S2
10.7 µM	Clc1ccc2c(c1)S[C@H](Cn1ccnc1)[C@@H]2OCc1cscn1
4.4 µM	Fc1cccc(Cl)c1CO[C@@H]1c2ccc(Cl)cc2S[C@@H]1Cn1ccnc1
0.7 µM	Fc1ccc2c(c1)[C@@H](OCc1ccc(Cl)cc1Cl)[C@@H](Cn1ccnc1)S2
6 µM	Clc1cccc2c1S[C@H](Cn1ccnc1)[C@@H]2OCc1ccsc1Cl
0.2 µM	Clc1ccc(COC2c3cc(Cl)ccc3SC2Cn2ccnc2)c(Cl)c1 (stereo not given)

IC50	Compound
1.1 µM	Clc1sccc1CO[C@@H]1c2cc(Br)ccc2S[C@@H]1Cn1ccnc1
2.3 µM	Clc1ccc2c(c1)S[C@H](Cn1ccnc1)[C@@H]2OCc1ccsc1Cl
2.7 µM	Fc1ccc2c(c1)[C@@H](OCc1c(Cl)cccc1Cl)[C@@H](Cn1ccnc1)S2
5.4 µM	Clc1ccc(COC2c3ccc(Cl)cc3SC2Cn2ccnc2)c(Cl)c1 (stereo not given)
20.8 µM	[O-][S+]1c2cc(Cl)ccc2[C@@H](OCc2ccsc2Cl)[C@H]1Cn1ccnc1 (stereo not given in full)
266 µM	Cc1cccc2c1[C@@H](O)[C@@H](Cn1ccnc1)S2
0.2 µM	Clc1sccc1CO[C@@H]1c2c(ccc3c2CCCC3)S[C@@H]1Cn1ccnc1
1.3 µM	Clc1cccc2c1[C@@H](OCc1ccsc1Cl)[C@@H](Cn1ccnc1)S2
1.4 µM	Clc1cc2c(cc1Cl)C(OCc1ccsc1Cl)C(Cn1ccnc1)S2 (stereo not given)
0.7 µM	Fc1ccc2c(c1)[C@@H](OCc1ccc(Cl)c(Cl)c1)[C@@H](Cn1ccnc1)S2
16 µM	Clc1ccc2c(c1)S[C@H](Cn1ccnc1)[C@@H]2OCc1ccsc1
1.8 µM	Fc1ccc2c(c1)[C@@H](OCc1ccsc1Cl)[C@@H](Cn1ccnc1)S2
13.6 µM	Fc1ccc2c(c1)S[C@H](Cn1ccnc1)[C@@H]2OCc1ccsc1
2.5 µM	Cc1onc(-c2ccccc2)c1CO[C@@H]1c2ccc(Cl)cc2S[C@@H]1Cn1ccnc1
2.5 µM	Clc1ccc2c(c1)S[C@H](Cn1ccnc1)[C@@H]2OCc1cnc2cc3c(cc2c1Cl)OCO3
